This note sets out measurements from ChEMBL document CHEMBL2046278, “Development and evaluation of multifunctional agents for potential treatment of Alzheimer's disease: application to a pyrimidine-2,4-diamine template” (Bioorg Med Chem Lett, 2012).

The source made the active and inactive calls. The calls are words filed in the database; no cut-off is given here. Peptide text beside a SMILES is read from it. * marks the point of attachment. Cbz = O=C(OCc1ccccc1)*

The target of data set [1] is Acetylcholinesterase (Homo sapiens, UniProt P22303). The data set can be described thus: Inhibition of human AChE using acetylthiocholine iodide as substrate after 5 mins by DTNB method.
Chain of Acetylcholinesterase (P22303 whole entry): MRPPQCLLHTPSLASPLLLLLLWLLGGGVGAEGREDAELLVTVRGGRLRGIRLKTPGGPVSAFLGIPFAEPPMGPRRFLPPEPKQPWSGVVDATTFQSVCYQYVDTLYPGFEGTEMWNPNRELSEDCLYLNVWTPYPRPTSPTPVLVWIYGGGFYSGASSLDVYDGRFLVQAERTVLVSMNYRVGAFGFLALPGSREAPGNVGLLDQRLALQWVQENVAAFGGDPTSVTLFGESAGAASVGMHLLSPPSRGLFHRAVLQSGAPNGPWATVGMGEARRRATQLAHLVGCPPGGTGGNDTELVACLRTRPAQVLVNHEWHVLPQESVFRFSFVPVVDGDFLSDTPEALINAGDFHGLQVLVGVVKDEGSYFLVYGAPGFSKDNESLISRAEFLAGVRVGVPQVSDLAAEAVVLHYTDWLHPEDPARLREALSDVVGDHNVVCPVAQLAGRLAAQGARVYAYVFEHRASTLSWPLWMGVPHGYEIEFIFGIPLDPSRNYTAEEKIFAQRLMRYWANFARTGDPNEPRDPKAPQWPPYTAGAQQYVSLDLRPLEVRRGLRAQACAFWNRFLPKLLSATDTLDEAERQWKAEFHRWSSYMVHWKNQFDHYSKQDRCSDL
The target of data set [2] is Cholinesterase (Equus caballus, UniProt P81908). The data set can be described thus: Inhibition of equine BuChE using butyrylthiocholine iodide as substrate after 5 mins by DTNB method.
Chain of Cholinesterase (P81908 whole entry): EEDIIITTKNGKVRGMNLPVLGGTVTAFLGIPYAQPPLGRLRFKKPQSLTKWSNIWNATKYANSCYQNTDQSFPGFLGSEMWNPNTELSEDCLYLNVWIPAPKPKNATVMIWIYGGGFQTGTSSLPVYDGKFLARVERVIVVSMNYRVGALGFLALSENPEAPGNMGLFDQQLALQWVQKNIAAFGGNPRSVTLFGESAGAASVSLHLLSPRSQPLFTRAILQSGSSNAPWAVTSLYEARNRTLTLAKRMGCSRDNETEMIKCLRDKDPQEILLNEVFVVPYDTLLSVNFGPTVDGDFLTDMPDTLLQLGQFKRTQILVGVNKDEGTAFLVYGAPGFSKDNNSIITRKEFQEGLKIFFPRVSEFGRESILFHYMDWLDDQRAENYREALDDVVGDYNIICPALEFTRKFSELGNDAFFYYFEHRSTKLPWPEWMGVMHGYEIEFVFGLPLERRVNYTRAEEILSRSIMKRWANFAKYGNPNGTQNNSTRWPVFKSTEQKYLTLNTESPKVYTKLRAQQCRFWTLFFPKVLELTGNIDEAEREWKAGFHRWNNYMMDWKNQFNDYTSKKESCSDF
A short description of data set [3]: Selectivity ratio of IC50 for human AChE to IC50 for equine BuChE.
Data set [4] concerns the target T1, Beta-secretase 1 (Homo sapiens, UniProt P56817). The data set can be described thus: Inhibition of BACE1.
Data set [5] is described as follows: Inhibition of self-induced amyloid beta (1 to 40) aggregation at 100 uM after 24 hrs by thioflavin T-based fluorescence analysis. In short, it runs like this: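 Aβ1-40 peptide aggregating on its own, without hAChE, with test compound at 100 μM. Aggregation read by thioflavin T fluorescence and expressed as % inhibition. Reported as the mean of two separate experiments (n = 4), with deviation from the mean under 10% of the mean value.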

A short description of data set [6]: Inhibition of amyloid beta (1 to 40) fibril formation at 10 uM coincubated with amyloid beta (1 to 40) peptide after 72 hrs by transmission electron microscopic analysis.
A short description of data set [7]: Induction of disassembly of preformed amyloid beta (1 to 40) fibrils assessed as disaggregated fibrils at 10 uM after 3 days by transmission electron microscopic analysis. In short, it runs like this: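 Aβ1-40 fibrils were preformed over a three-day pre-fibrillization period. Compound was then incubated with the fibrils at 10 μM, and fibril morphology and disassembly were examined by transmission electron microscopy.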

Data set [8] deals with T1, Beta-secretase 1. The data set can be described thus: Inhibition of BACE1 at 10 uM.
A short description of data set [9]: Cytotoxicity against human SH-SY5Y cells assessed as cell viability at 40 uM after 24 hrs by MTT assay. Type of data set: cell-based. The note with it: read-out: Activity. (Formazan colour is commonly taken as a measure of viable cells.)

T1 sequence (P56817 whole entry): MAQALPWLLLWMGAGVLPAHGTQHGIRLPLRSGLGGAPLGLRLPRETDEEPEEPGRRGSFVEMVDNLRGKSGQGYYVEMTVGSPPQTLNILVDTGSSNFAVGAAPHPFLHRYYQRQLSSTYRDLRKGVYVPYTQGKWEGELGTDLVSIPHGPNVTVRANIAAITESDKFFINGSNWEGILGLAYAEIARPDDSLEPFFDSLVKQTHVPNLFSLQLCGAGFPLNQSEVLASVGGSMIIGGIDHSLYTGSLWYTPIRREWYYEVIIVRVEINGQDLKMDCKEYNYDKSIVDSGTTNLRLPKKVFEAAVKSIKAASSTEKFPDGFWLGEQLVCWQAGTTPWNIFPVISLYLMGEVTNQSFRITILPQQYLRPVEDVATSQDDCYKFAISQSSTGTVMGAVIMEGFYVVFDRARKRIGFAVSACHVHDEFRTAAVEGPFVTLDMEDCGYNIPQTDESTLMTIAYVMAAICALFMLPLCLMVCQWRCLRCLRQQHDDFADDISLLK

What is called IC50 is the concentration that inhibits the measured activity by half. As a reminder, the inhibition is how much of the control response was suppressed. With `Fc1ccc(CNc2ccnc(NC3CCN(Cc4ccccc4)CC3)n2)cc1`, the IC50 amounted to 7.7 µM in [1], 2.2 µM in data set [2] and 0.7 µM in data set [4]. Moreover, the Ratio IC50 in data set [3] was 3.5. Besides, the inhibition in [5] amounted to 29.8%.

As to `COc1ccc(CNc2ccnc(NC3CCN(Cc4ccccc4)CC3)n2)cc1`, the IC50 in [1] stood at 9.4 µM; in data set [2], 4.9 µM; in data set [4] it was 0.6 µM. Moreover, the Ratio IC50 in data set [3] was 1.9. Further, the inhibition in [5] is 18.2%.

Regarding `c1ccc(CN2CCC(Nc3nccc(NCc4ccc5c(c4)OCO5)n3)CC2)cc1`, the IC50 came out at 12.6 µM in [1], 3.9 µM in [2] and 1.4 µM in data set [4]. In addition, the Ratio IC50 in data set [3] is 3.2. Moreover, the inhibition in data set [5] was found to be 18.6%.

Turning to `COc1cc(CNc2ccnc(NC3CCN(Cc4ccccc4)CC3)n2)cc(OC)c1OC`, the IC50 is 10.3 µM in [1], 7.7 µM in data set [2] and 8.9 µM in data set [4]. Further, the Ratio IC50 in data set [3] was found to be 1.3. Also, the inhibition result in [5] was “inactive”.

As for `CC(C)C[C@@H](C=O)NC(=O)[C@H](CC(C)C)NC(=O)[C@@H](NC(=O)OCc1ccccc1)C(C)C` (Cbz-Val-Leu-Leu-aldehyde), it took 14 µM to reach half-maximal inhibition in data set [4] (IC50).

Regarding `Clc1ccccc1CNc1ccnc(NC2CCN(Cc3ccccc3)CC2)n1`, the IC50 is 7.7 µM in data set [1], 2.4 µM in [2] and 1.7 µM in data set [4]. In addition, the Ratio IC50 in [3] turned out to be 3.2. This compound showed an inhibition in data set [5] of 42.2%.

Take `Cc1ccc(CNc2ccnc(NC3CCN(Cc4ccccc4)CC3)n2)cc1`: the figures for the IC50 in data set [1], in data set [2] and in data set [4] were 12.9 µM, 2.5 µM and 11.1 µM, respectively. The Ratio IC50 in data set [3] amounted to 5.2. This compound also displayed an inhibition in data set [5] of 21.9%.

Turning to `Clc1ccc(CNc2ccnc(NC3CCN(Cc4ccccc4)CC3)n2)cc1`, the IC50 in data set [1] came to 8.8 µM; in [2], 2.8 µM; in data set [4] it was 3.2 µM. Besides, in data set [3], the Ratio IC50 was found to be 3.1. In [5], the inhibition was found to be 42.6%. In addition, the inhibition entry in data set [6] and in data set [7] was “Active” throughout.

For `Clc1cccc(CNc2ccnc(NC3CCN(Cc4ccccc4)CC3)n2)c1`, the values for the IC50 in data set [1], in [2] and in data set [4] were 7.7 µM, 2.5 µM and 0.6 µM, respectively. Moreover, the Ratio IC50 in data set [3] came to 3.1. The same compound displayed an inhibition in data set [5] of 39.9%.

Compound `COc1ccc2c3c1O[C@H]1C[C@@H](O)C=C[C@@]31CCN(C)C2` came in with an inhibition in [5] of 48%. Besides, the inhibition entry in data set [6] was “Active”.

Take `COc1ccc(CNc2ccnc(NC3CCN(Cc4ccccc4)CC3)n2)cc1OC`: the IC50 came to 9.9 µM in data set [1] and 11.4 µM in [2]. In [3], the Ratio IC50 came out at 0.9. Further, the inhibition is 34% in [8] and 17.4% in data set [5]. In addition, in data set [9], the viability at 24 h, 40 µM was found to be 81%.

With `Brc1ccc(CNc2ccnc(NC3CCN(Cc4ccccc4)CC3)n2)cc1`, the IC50 stood at 9.9 µM in data set [1] and 4.1 µM in data set [2]. Also, in data set [3], the Ratio IC50 is 2.4. Also, the inhibition stood at 33% in data set [8] and 48.4% in data set [5]. Further, the inhibition entry in data set [6] and in data set [7] was “Active” in each case.
